Screens deposited in PubChem BioAssay by several laboratories.
NPY1 pot ag – potentiates or activates human NPY-Y1 receptor. hit rate 0.37% among 220,000. activation, % at 3.6 µM. AID 1304. NPY-Y1 expressing cells, potentiator/agonist activation; in the data active = activation above about 33%, passing the limit was not always enough;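 note: cells stimulated with NPY at EC10 then isoproterenol at EC100; 0% = low agonist plus stimulus and 100% = saturating agonist plus stimulus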
Target sequence (P25929 whole entry, looked up): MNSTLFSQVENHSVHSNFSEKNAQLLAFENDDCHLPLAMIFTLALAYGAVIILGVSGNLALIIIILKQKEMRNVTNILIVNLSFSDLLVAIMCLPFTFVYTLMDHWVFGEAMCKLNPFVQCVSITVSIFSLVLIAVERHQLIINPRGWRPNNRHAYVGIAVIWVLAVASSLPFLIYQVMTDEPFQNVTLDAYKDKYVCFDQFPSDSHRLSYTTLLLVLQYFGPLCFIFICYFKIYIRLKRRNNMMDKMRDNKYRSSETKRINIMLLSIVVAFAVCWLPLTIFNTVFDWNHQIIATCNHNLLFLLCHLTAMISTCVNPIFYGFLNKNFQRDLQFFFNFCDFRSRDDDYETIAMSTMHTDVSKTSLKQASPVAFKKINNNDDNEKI
NPY-Y2 PAM-ag – potentiators or agonists of human neuropeptide Y receptor Y2; P49146; cells expressing NPY-Y2, potentiator/agonist read-out; activation, % at 3.6 µM; hit rate 0.45% among 220,000; in the data active = activation above about 27%;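 note: cells stimulated with NPY near EC25 plus isoproterenol at EC100; 0% = vehicle plus submaximal agonist and 100% = vehicle plus saturating agonist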
NPY Y1 blocker – NPY-Y1 (human) receptor antagonism; hit rate 1% among 200,000; P25929; inhibition, % at 3.6 µM; HEK293-CNG Y1 cells, membrane potential fluorescence; NPY at EC95, then isoproterenol;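 active = inhibition above the campaign mean inhibition of all tested compounds plus 3 SD, cut at about 20% in these data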;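 note: 0% = DMSO wells given NPY plus isoproterenol and 100% = isoproterenol alone without NPY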
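material = HEK293 cells with Y1 receptor plus CNG channel | also added = NPY 25 nM then isoproterenol 1 µM plus Ro 20-1724 25 µM | schedule = dye 3 h, compound 60 min room temperature, stimulation 45 min | measured by = membrane potential fluorescence | benchmarks = high control isoproterenol alone, low control NPY with isoproterenol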
EP2 modulator – EP2 receptor (human) modulation. P43116. EP2-expressing cells, cAMP HTRF FRET, PGE2 co-stimulation. induction, % at 25 µM. hit rate 0.83% among 260,000. AID 940;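 active = compounds whose cAMP rise, as percent of the full-agonist control response, exceeds 60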;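 note: rat C6 glioma line stably carrying human EP2 under a CMV promoter; the protocol text gives 20 µM as final concentration; 100% = response of wells given 1 µM PGE2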
Target sequence (P43116 whole entry, looked up): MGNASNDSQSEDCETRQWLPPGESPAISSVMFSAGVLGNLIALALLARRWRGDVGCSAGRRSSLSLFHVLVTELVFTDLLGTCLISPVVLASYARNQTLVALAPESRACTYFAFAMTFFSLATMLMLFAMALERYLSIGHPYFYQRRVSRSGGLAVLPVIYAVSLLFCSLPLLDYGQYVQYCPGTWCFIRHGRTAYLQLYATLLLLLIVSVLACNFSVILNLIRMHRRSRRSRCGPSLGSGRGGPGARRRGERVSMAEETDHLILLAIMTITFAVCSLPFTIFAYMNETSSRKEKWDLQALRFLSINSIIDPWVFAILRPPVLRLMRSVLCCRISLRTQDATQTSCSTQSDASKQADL
NPY Y2 blocker – antagonists of human neuropeptide Y receptor Y2; inhibition, % at 2.7 µM; NPY-Y2 expressing cells, antagonist mode; hit rate 0.99% among 140,000; AID 793; P49146; in the data active = inhibition above about 17%;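 note: 0% = vehicle with agonist challenge and 100% = reference antagonist with challenge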
EP2 antag – inhibitors of human EP2 prostaglandin E2 receptor. inhibition, % at 25 µM. C6 glioma cells expressing human EP2, cAMP TR-FRET; cells stimulated with saturating PGE2. hit rate 0.52% among 260,000;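 active = percent inhibition above 40 after rounding to a whole number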;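 note: rat C6 glioma host cells with rolipram phosphodiesterase inhibitor present; the protocol text gives 20 µM as final concentration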
NPY-Y1 antag ct – antagonizes human NPY-Y1, counter-screen to NPY-Y2 antagonists; shares compounds with NPY Y2 blocker; cell-based NPY-Y1 antagonism counterscreen; inhibition, % at 3.6 µM; hit rate 19% among 710; in the data active = inhibition above about 20%;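 note: cells challenged with NPY then isoproterenol with cAMP sensed through a CNG channel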
NPY-Y2 ant conf – human NPY-Y2 antagonism, confirmation. hit rate 32% among 710. inhibition, % at 2.8 µM. shares compounds with NPY Y2 blocker. HEK293 NPY-Y2 CNG channel, membrane potential fluorescence;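 active = mean inhibition of triplicate wells above the hit cutoff set in the primary screen, cut at about 17% in these data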;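 note: 0% = DMSO with NPY challenge and 100% = BIIE0246 high control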
EP2 cAMP induct – human EP2 receptor cAMP induction, negative in counter-screens; hit rate 47% among 1,300; shares compounds with EP2 modulator; C6 glioma EP2 cells, cAMP HTRF induction; plus low (about EC15) PGE2 agonist; calls only at 20 µM (by protocol); AID 1080;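 active = cAMP induction above 50% in the main assay while under 30% in all four parallel counter assays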;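 note: rat C6 glioma cells stably expressing human EP2 receptor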
Numbers without * were called inactive; i = inactive; · = not tested or not shown; + = active, no number; ! = not active in a repeat. Compounds with a hit are over-represented: about 2.8% of the library has one in this group of screens.

SMILES | NPY1 pot ag | NPY-Y2 PAM-ag | NPY Y1 blocker | EP2 modulator | NPY Y2 blocker | EP2 antag | NPY-Y1 antag ct | NPY-Y2 ant conf | others
C=CCC(NCc1ccccc1)c1ccc(Cl)cc1 (stereo not drawn) | 2 | -6 | 8 | 72* | 2 | 1 | · | · | EP2 cAMP induct=i
c1ccc(-c2nn3c(C4CCCCC4)nnc3s2)cc1 | 4 | -3 | 11 | 73* | 4 | 3 | · | · | EP2 cAMP induct=+
CCOC(=O)c1sc(NC(=O)CCN2CC(C)OC(C)C2)c(C(=O)OCC)c1C (stereo not drawn) | -9 | -3 | -9 | 50 | -1 | · | · | · | EP2 cAMP induct=i
CN(C)CCNc1nc2c(c(=O)n(C)c(=O)n2C)n1C | · | · | · | -14 | · | 15 | · | ·
NC(N)=Nc1nc(CSCC/C(N)=N/S(N)(=O)=O)cs1 | -8 | -8 | 0 | 10 | 1 | 12 | · | · | EP2 cAMP induct=i
COc1ccc2c(c1)c(=O)c(Br)c(C)n2Cc1ccccc1 | -10 | -7 | 2 | 68* | 25* | -1 | · | · | EP2 cAMP induct=+
Clc1nc2ccccc2c(N2CCCCC2)c1CNCCN1CCOCC1 | · | · | · | -29 | · | 12 | · | ·
COc1cc(OC)cc(-c2nnc(Sc3ccc([N+](=O)[O-])cn3)o2)c1 | · | · | · | -23 | · | 9 | · | ·
COc1ccc(CNC(=O)C2CCN(S(=O)(=O)c3ccc(OC)c(C)c3)CC2)cc1 | · | · | · | -22 | · | 8 | · | ·
Cc1cc(Oc2ccccc2)nc(NCc2ccccc2)n1 | -22 | -23 | 12 | 66* | 20* | 11 | 11 | 4 | EP2 cAMP induct=+
COC(=O)c1ccccc1NC(=O)c1cnn2c(C(F)F)cc(C3CC3)nc12 | -34 | 1 | 16 | 76* | 19* | 13 | 44* | 32* | EP2 cAMP induct=i
O=C(COc1ccccc1)Nc1cc(C(F)(F)F)ccc1N1CCCC1 | -13 | -24 | 20 | 79* | 20* | 19 | 27* | 15 | EP2 cAMP induct=i
O=C(O)c1ccc(CSc2nnc(-c3ccccc3)n2-c2ccccc2)cc1 | 4 | 8 | · | 25 | · | 8 | · | ·
CC1Cc2ccccc2N1CC(=O)NC(c1ccccc1)c1ccccc1 (stereo not drawn) | -3 | 6 | 7 | 72* | 3 | 10 | · | · | EP2 cAMP induct=+
Cc1cccc(CSCCNC(=O)COc2ccc(Cl)cc2)c1 | -51 | -18 | 12 | -31 | 22* | 7 | 13 | 17*
Cc1ccc(S(=O)(=O)NC(=O)CSc2nc3ccccc3s2)cc1 | -21 | -25 | 13 | 5 | 20* | 8 | 12 | 14
CCN1CCN(CC(=O)NCc2ccc(F)cc2)CC1 | · | · | · | -5 | · | 11 | · | ·
Cc1ccc(O)c(C2=Nc3ccccc3N=C(c3cccs3)C2)c1 | -3 | -9 | 2 | 69* | 1 | -1 | · | · | EP2 cAMP induct=i
Cc1cc(C)n(C(=O)COc2ccc(Cl)cc2Cl)n1 | -30 | -6 | 0 | 36 | 8 | 3 | · | ·
S=C(Nc1ccccc1)N1CCC(c2nc3ccc(Cl)cc3[nH]2)CC1 | · | · | · | -18 | · | 11 | · | ·
O=S(=O)(Nc1nc2ccccc2[nH]1)c1ccc2ccccc2c1 | -37 | -18 | 17 | 14 | 19* | 8 | 12 | 8
O=C(NCc1ccccn1)c1cc(-c2ccc(Cl)cc2)nc2ccccc12 | -30 | 8 | 12 | 34 | 27* | 11 | 4 | 4
C/C(=C\C(=O)c1ccncc1)Nc1ccccc1O | 8 | 11 | 1 | -13 | 18* | 13 | 1 | 8
CN(C)c1ccc(/C=C2\SC(=O)N(CC(O)Cn3c4ccccc4c4ccccc43)C2=O)cc1 (stereo not drawn) | -24 | -7 | 14 | -3 | 21* | 9 | 26* | 9
O=C(Cn1nc(-c2ccccc2)nc1-c1ccccc1)OC1CCCCC1 | -25 | -21 | 8 | 48 | 19* | 20 | 8 | 6
SMILES | NPY1 pot ag | NPY-Y2 PAM-ag | NPY Y1 blocker | EP2 modulator | NPY Y2 blocker | EP2 antag | NPY-Y1 antag ct | NPY-Y2 ant conf | others
O=C(Nc1ccccc1N1CCCC1)c1cccnc1 | -9 | -6 | -1 | 21 | 1 | 7 | · | ·
C#CCn1c(S(=O)(=O)Cc2ccc(C)cc2)nc(-c2ccccc2)c1-c1ccccc1 | -20 | -17 | 16 | 45 | 21* | 6 | 15 | 11
Cc1cccc(NC(=S)NNC(=S)NCc2ccccc2)c1 | 19 | -7 | 10 | -17 | 29* | 5 | 17 | 22*
Cc1ccc2oc(=O)n(Cc3ccccc3OC(C)C)c2c1 | -21 | -10 | 14 | 67* | 14 | 13 | · | · | EP2 cAMP induct=+
O=c1ccnc(NCc2ccccc2)[nH]1 | · | · | · | -26 | · | 1 | · | ·
c1ccc(Oc2nc3ccccc3n3cccc23)cc1 | -16 | -3 | 3 | 65* | 1 | 5 | · | · | EP2 cAMP induct=i
Cc1ccc2c(c1)N(CC(=O)N1CCC(Cc3ccccc3)CC1)C(=O)CO2 | · | · | · | -95 | · | 11 | · | ·
CCOc1ccc(OCC)c(NC(=O)CN2CCN(c3ccc(C)cc3C)CC2)c1 | -19 | 2 | 3 | 79* | 3 | · | · | · | EP2 cAMP induct=+
CC(C)COP(=O)(OCC(C)C)C(Nc1ccccc1)c1ccc2c(c1)OCO2 (stereo not drawn) | -6 | 13 | 17 | 0 | 20* | · | 11 | 6
CCCc1cc(=O)[nH]c(SCC(=O)c2cc(C)n(C)c2C)n1 | -40 | -9 | 3 | -7 | 19* | 9 | 4 | 11
CCCn1nc(C)c(CN(Cc2ccccn2)CC2CCCN2CC)c1C (stereo not drawn) | · | · | · | 12 | · | 9 | · | ·
CC(C)[C@H](Cn1nc(-c2ccc(F)c(F)c2)ccc1=O)NC(=O)C1CCC1 | · | · | · | -23 | · | 7 | · | ·
C=CCc1cccc(C=Nc2cc(Br)ccc2O)c1O | -14 | 2 | -1 | 67* | 2 | 6 | · | · | EP2 cAMP induct=+
Cc1cc(C)c(C)c(Cn2c(CO)nc3ccccc32)c1C | -51 | -12 | 5 | 80* | 7 | 5 | · | · | EP2 cAMP induct=+
Cc1ccn2c(NCc3ccco3)c(-c3ccccc3)nc2c1 | · | · | · | 13 | · | 8 | · | ·
COc1ccc(Cn2c(-c3ccc(OC)cc3)nc3ccccc32)cc1 | -8 | -13 | 8 | 67* | 21* | · | 12 | 6 | EP2 cAMP induct=i
